log2FC data for two molecules are collected here from ChEMBL document CHEMBL5674883, “The Heterochromatin Landscape in Migrating Cells and the Importance of H3K27me3 for Associated Transcriptome Alterations” (Cells, 2018).

Holding throughout (assay type): cell-based
In experiment [1] the target is Histone-lysine N-methyltransferase EZH2 (Mus musculus) (UniProt Q61188). The experiment is described as follows: Inhibition of EZH2 in mouse B16-F1 migrating cells assessed as fold change in H3K27me3-buffered regulated Ankrd26-mRNA expression at 3 uM measured by […] analysis relative to control cells. The method, boiled down: (§1)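 Confluent B16-F1 cells on fibronectin-coated plates, cultured at 37 °C and 7% CO2, were scratched at multiple sites to induce migration. They were then held 3 h in growth medium containing 3 µM GSK343, with the inhibitor added 3 h before lysis. Unscratched cells served as controls. Poly A mRNA was analysed by RNA-seq (n=3 GSK343, n=5 controls). Linear models removed batch effects, and buffered genes were those altered only under GSK343 (FDR <0.05, fold change >1.3).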
Histone-lysine N-methyltransferase EZH2 (Mus musculus), sequence (Q61188 whole entry): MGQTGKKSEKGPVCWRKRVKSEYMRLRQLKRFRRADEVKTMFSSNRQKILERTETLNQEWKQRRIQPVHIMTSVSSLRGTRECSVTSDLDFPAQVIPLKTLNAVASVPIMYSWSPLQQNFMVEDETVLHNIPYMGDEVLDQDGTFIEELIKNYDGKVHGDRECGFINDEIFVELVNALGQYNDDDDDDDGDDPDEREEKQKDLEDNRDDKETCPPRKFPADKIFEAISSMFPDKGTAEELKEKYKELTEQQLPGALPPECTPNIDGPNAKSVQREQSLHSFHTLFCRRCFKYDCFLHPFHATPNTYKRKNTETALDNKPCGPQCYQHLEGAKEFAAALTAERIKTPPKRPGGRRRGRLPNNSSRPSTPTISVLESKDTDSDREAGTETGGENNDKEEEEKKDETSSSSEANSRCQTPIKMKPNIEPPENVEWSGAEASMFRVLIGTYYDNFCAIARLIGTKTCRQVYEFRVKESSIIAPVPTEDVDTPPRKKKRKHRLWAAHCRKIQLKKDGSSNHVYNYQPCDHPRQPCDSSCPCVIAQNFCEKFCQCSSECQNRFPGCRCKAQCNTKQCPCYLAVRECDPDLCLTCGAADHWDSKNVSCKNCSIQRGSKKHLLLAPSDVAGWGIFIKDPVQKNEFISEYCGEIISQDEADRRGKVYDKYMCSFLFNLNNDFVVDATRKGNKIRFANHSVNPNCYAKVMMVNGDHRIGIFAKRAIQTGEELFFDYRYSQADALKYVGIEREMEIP

The target is the same in experiment [2]. Nature of the experiment: Inhibition of EZH2 in mouse B16-F1 migrating cells assessed as fold change in H3K27me3-buffered regulated Rbl1-mRNA expression at 3 uM measured by […] analysis relative to control cells. The method, boiled down:
as §1

Experiment [3] has the same target. Nature of the experiment: Inhibition of EZH2 in mouse B16-F1 migrating cells assessed as fold change in H3K27me3-buffered regulated Lrp4-mRNA expression at 3 uM measured by […] analysis relative to control cells. In a few lines: as §1
Experiment [4] shares this target. Nature of the experiment: Inhibition of EZH2 in mouse B16-F1 migrating cells assessed as fold change in H3K27me3-dependent regulated Cxxc5-mRNA expression at 3 uM measured by […] analysis relative to control cells. The method, boiled down:
(§2)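 Confluent B16-F1 cells on fibronectin-coated plates were scratched at multiple sites, washed once with DMEM and left to migrate 3 h in growth medium (37 °C, 7% CO2); unscratched cells served as control. GSK343 (3 µM) was added 3 h before lysis. Poly A mRNA was sequenced (RNA-seq), with 5 replicates for untreated and 3 for treated cells. Differential expression was called by linear model with batch correction, at FDR <0.05 and fold change ≥1.3.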

Experiment [5] has the same target. Nature of the experiment: Inhibition of EZH2 in mouse B16-F1 migrating cells assessed as fold change in H3K27me3-buffered regulated Ptp4a1-mRNA expression at 3 uM measured by […] analysis relative to control cells. In a few lines:
as §1

The target is the same in experiment [6]. The experiment is described as follows: Inhibition of EZH2 in mouse B16-F1 migrating cells assessed as fold change in H3K27me3-dependent regulated Gm43909-mRNA expression at 3 uM measured by […] analysis relative to control cells. The method, boiled down:
as §2

Experiment [7] shares this target. The experiment is described as follows: Inhibition of EZH2 in mouse B16-F1 migrating cells assessed as fold change in H3K27me3-buffered regulated Pltp-mRNA expression at 3 uM measured by […] analysis relative to control cells. In a few lines: as §1
For experiment [8] the target is unchanged. The experiment is described as follows: Inhibition of EZH2 in mouse B16-F1 migrating cells assessed as fold change in H3K27me3-buffered regulated 5031439G07Rik-mRNA expression at 3 uM measured by […] analysis relative to control cells. In a few lines: as §1
The target is the same in experiment [9]. Nature of the experiment: Inhibition of EZH2 in mouse B16-F1 migrating cells assessed as fold change in H3K27me3-independent regulated Cntnap1-mRNA expression at 3 uM measured by […] analysis relative to control cells. In a few lines: as §2
Experiment [10] has the same target. Nature of the experiment: Inhibition of EZH2 in mouse B16-F1 migrating cells assessed as fold change in H3K27me3-independent regulated Adgrg1-mRNA expression at 3 uM measured by […] analysis relative to control cells. In a few lines:
as §2

Experiment [11] has the same target. Nature of the experiment: Inhibition of EZH2 in mouse B16-F1 migrating cells assessed as fold change in H3K27me3-independent regulated Dlx6-mRNA expression at 3 uM measured by […] analysis relative to control cells. The method, boiled down:
as §2

The target is the same in experiment [12]. Nature of the experiment: Inhibition of EZH2 in mouse B16-F1 migrating cells assessed as fold change in H3K27me3-buffered regulated 1700027J19Rik-mRNA expression at 3 uM measured by […] analysis relative to control cells. The method, boiled down: as §1
Experiment [13] has the same target. Nature of the experiment: Inhibition of EZH2 in mouse B16-F1 migrating cells assessed as fold change in H3K27me3-buffered regulated Tuba4a-mRNA expression at 3 uM measured by […] analysis relative to control cells. In a few lines:
as §2

For experiment [14] the target is unchanged. The experiment is described as follows: Inhibition of EZH2 in mouse B16-F1 migrating cells assessed as fold change in H3K27me3-independent regulated Eva1a-mRNA expression at 3 uM measured by ChIP-seq analysis relative to control cells. In a few lines: as §2
The target is the same in experiment [15]. The experiment is described as follows: Inhibition of EZH2 in mouse B16-F1 migrating cells assessed as fold change in H3K27me3-buffered regulated Clk1-mRNA expression at 3 uM measured by […] analysis relative to control cells. The method, boiled down:
as §1

For experiment [16] the target is unchanged. Nature of the experiment: Inhibition of EZH2 in mouse B16-F1 migrating cells assessed as fold change in H3K27me3-buffered regulated Stk10-mRNA expression at 3 uM measured by ChIP-seq analysis relative to control cells. In a few lines: as §2
Experiment [17] concerns the target T1, RNA polymerase II (Mus musculus) (UniProt P08775+Q8CFI7+P97760+A0A3Q4L2S8+Q80UW8+P61219+P62488+Q923G2+P60898+O08740+Q63871+P62876). The experiment is described as follows: Inhibition of RNA polymerase II in mouse B16-F1 migrating cells assessed as fold change in Arpc4-RNA stability at 0.1 mM measured by […] analysis relative to control cells.
Experiment [18] deals with T1, RNA polymerase II (Mus musculus). The experiment is described as follows: Inhibition of RNA polymerase II in mouse B16-F1 migrating cells assessed as fold change in Zcchc10-RNA stability at 0.1 mM measured by […] analysis relative to control cells.
For experiment [19] the target is unchanged. The experiment is described as follows: Inhibition of RNA polymerase II in mouse B16-F1 migrating cells assessed as fold change in Crbn-RNA stability at 0.1 mM measured by ChIP-seq analysis relative to control cells.
The target is the same in experiment [20]. Nature of the experiment: Inhibition of RNA polymerase II in mouse B16-F1 migrating cells assessed as fold change in Fkbp8-RNA stability at 0.1 mM measured by ChIP-seq analysis relative to control cells.
Experiment [21] shares this target. The experiment is described as follows: Inhibition of RNA polymerase II in mouse B16-F1 migrating cells assessed as fold change in Vps72-RNA stability at 0.1 mM measured by […] analysis relative to control cells.
For experiment [22] the target is unchanged. Nature of the experiment: Inhibition of RNA polymerase II in mouse B16-F1 migrating cells assessed as fold change in Rps8-RNA stability at 0.1 mM measured by […] analysis relative to control cells.
The target is the same in experiment [23]. Nature of the experiment: Inhibition of RNA polymerase II in mouse B16-F1 migrating cells assessed as fold change in Trappc8-RNA stability at 0.1 mM measured by […] analysis relative to control cells.
Experiment [24] has the same target. The experiment is described as follows: Inhibition of RNA polymerase II in mouse B16-F1 migrating cells assessed as fold change in Rpl14-RNA stability at 0.1 mM measured by […] analysis relative to control cells.
For experiment [25] the target is unchanged. Nature of the experiment: Inhibition of RNA polymerase II in mouse B16-F1 migrating cells assessed as fold change in Med25-RNA stability at 0.1 mM measured by ChIP-seq analysis relative to control cells.
Experiment [26] has the same target. The experiment is described as follows: Inhibition of RNA polymerase II in mouse B16-F1 migrating cells assessed as fold change in Tmsb10-RNA stability at 0.1 mM measured by […] analysis relative to control cells.

Consider `CCCc1cc(C)[nH]c(=O)c1CNC(=O)c1cc(-c2ccnc(N3CCN(C)CC3)c2)cc2c1cnn2C(C)C`, for which the log2FC was -0.47 in experiment [1]; -0.43 in experiment [2]; -0.39 in experiment [3]; 0.23 in experiment [4]; 0.38 in experiment [5]; -0.39 in [6]. For the same molecule, the log2FC in [7] is 0.39; in [8], 0.45; in [9], -0.76; in experiment [10], 0.48; in [11], -0.86; in [12], 0.73. Moreover, the log2FC in experiment [13] is 0.42; in experiment [14] it was 0.84; in experiment [15] it was -0.75; in experiment [16], -0.44.
For `OC[C@H]1O[C@@H](n2cnc3cc(Cl)c(Cl)cc32)[C@H](O)[C@@H]1O`, the log2FC is 0.44 in experiment [17]; -0.7 in experiment [18]; -0.45 in [19]; 0.41 in experiment [20]; 0.46 in [21]; 0.41 in experiment [22]. The log2FC in experiment [23] was -0.62; in experiment [24], 0.49; in [25], 0.42; in [26] it was 0.62.
